# Test results as given in ChEMBL document CHEMBL1150856, “Trypanocidal withanolides and withanolide glycosides from Dunalia brachyacantha” (2001).
# Active and inactive are the calls of the source. No cut-off for these calls is given here.
# Tests used:
# Leishmania amazonensis [1] = assay: Antiparasitic activity against Leishmania amazonensis IFLA/BR/67/PH8 at 50 ug/mL after 72 hrs; format: functional, organism-based
# Outline: (§1)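 Promastigotes at 50 000 parasites/mL, 27 °C, 72 h, with compound at final 50, 25, 10, 1 and 0.1 μg/mL. Compound dissolved in medium plus DMSO (final DMSO under 0.1%) and filter-sterilised (0.22 μm). Triplicate wells. Activity was judged by inverted phase-contrast microscopy of a culture drop against untreated and pentamidine controls.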
# Leishmania braziliensis [2] = assay: Antiparasitic activity against Leishmania braziliensis MHOM/BR/75/M2903 at 50 ug/mL after 72 hrs; format: functional, organism-based; outline: as §1
# Leishmania donovani [3] = assay: Antiparasitic activity against Leishmania donovani MHOM/IN/83/HS70 at 50 ug/mL after 72 hrs; format: functional, organism-based; outline: as §1
# Trypanosoma cruzi [4] = assay: Antiparasitic activity against Trypanosoma cruzi Tulahuen epimastigotes at 50 ug/mL after 48 hrs; format: functional
# Outline: (§2)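 Epimastigotes in LIT medium with 10% fetal calf serum, inoculum 10⁶ cells/mL, 28 °C. Samples were dissolved in DMSO and medium to final 50, 20, 10, 1 and 0.1 μg/mL (final DMSO under 0.5%). Triplicate. After 48 h, parasites were counted by haemocytometer and compared with untreated and pentamidine controls.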
# Leishmania amazonensis [5] = assay: Antiparasitic activity against Leishmania amazonensis IFLA/BR/67/PH8 at 25 ug/mL after 72 hrs; format: functional, organism-based; outline: as §1
# Leishmania braziliensis [6] = assay: Antiparasitic activity against Leishmania braziliensis MHOM/BR/75/M2903 at 25 ug/mL after 72 hrs; format: functional, organism-based; outline: as §1
# Leishmania donovani [7] = assay: Antiparasitic activity against Leishmania donovani MHOM/IN/83/HS70 at 25 ug/mL after 72 hrs; format: functional, organism-based; outline: as §1
# Trypanosoma cruzi [8] = assay: Antiparasitic activity against Trypanosoma cruzi Tulahuen epimastigotes at 25 ug/mL after 48 hrs; format: functional
# Leishmania amazonensis [9] = assay: Antiparasitic activity against Leishmania amazonensis IFLA/BR/67/PH8 at 10 ug/mL after 72 hrs; format: functional; outline: as §1
# Leishmania braziliensis [10] = assay: Antiparasitic activity against Leishmania braziliensis MHOM/BR/75/M2903 at 10 ug/mL after 72 hrs; format: functional; outline: as §1
# Leishmania donovani [11] = assay: Antiparasitic activity against Leishmania donovani MHOM/IN/83/HS70 at 10 ug/mL after 72 hrs; format: functional; outline: as §1
# Trypanosoma cruzi [12] = assay: Antiparasitic activity against Trypanosoma cruzi Tulahuen epimastigotes at 10 ug/mL after 48 hrs; format: functional; outline: as §2
# Shigella flexneri [13] = assay: Antibacterial activity against Shigella flexneri […] at 0.0625 mg/mL after 18 hrs; format: functional, organism-based
# Staphylococcus aureus [14] = assay: Antibacterial activity against Staphylococcus aureus ATCC 25923/6538 at 0.0625 mg/mL after 18 hrs; format: functional, organism-based
# Escherichia coli = assay: Antibacterial activity against Escherichia coli ATCC 8739 at 0.0312 mg/mL after 18 hrs; format: functional, organism-based
# Shigella flexneri [15] = assay: Antibacterial activity against Shigella flexneri […] at 0.0312 mg/mL after 18 hrs; format: functional, organism-based
# Staphylococcus aureus [16] = assay: Antibacterial activity against Staphylococcus aureus ATCC 25923/6538 at 0.0312 mg/mL after 18 hrs; format: functional, organism-based
# Bacillus subtilis = assay: Antibacterial activity against Bacillus subtilis ATCC 6633 at 0.0312 mg/mL after 18 hrs; format: functional, organism-based
# Leishmania amazonensis [17] = assay: Antiparasitic activity against Leishmania amazonensis IFLA/BR/67/PH8 at 1 ug/mL after 72 hrs; format: functional; outline: as §1
# Leishmania braziliensis [18] = assay: Antiparasitic activity against Leishmania braziliensis MHOM/BR/75/M2903 at 1 ug/mL after 72 hrs; format: functional; outline: as §1
# Leishmania donovani [19] = assay: Antiparasitic activity against Leishmania donovani MHOM/IN/83/HS70 at 1 ug/mL after 72 hrs; format: functional; outline: as §1
# Trypanosoma cruzi [20] = assay: Antiparasitic activity against Trypanosoma cruzi Tulahuen epimastigotes at 1 ug/mL after 48 hrs; format: functional; outline: as §2
# Leishmania amazonensis [21] = assay: Antiparasitic activity against Leishmania amazonensis IFLA/BR/67/PH8 at 0.1 ug/mL after 72 hrs; format: functional; outline: as §1
# Leishmania braziliensis [22] = assay: Antiparasitic activity against Leishmania braziliensis MHOM/BR/75/M2903 at 0.1 ug/mL after 72 hrs; format: functional; outline: as §1
# Leishmania donovani [23] = assay: Antiparasitic activity against Leishmania donovani MHOM/IN/83/HS70 at 0.1 ug/mL after 72 hrs; format: functional; outline: as §1
# Trypanosoma cruzi [24] = assay: Antiparasitic activity against Trypanosoma cruzi Tulahuen epimastigotes at 0.1 ug/mL after 48 hrs; format: functional; outline: as §2
Compound,Activity (Leishmania amazonensis [1]),Activity (Leishmania braziliensis [2]),Activity (Leishmania donovani [3]),Activity (Trypanosoma cruzi [4]),Activity (Leishmania amazonensis [5]),Activity (Leishmania braziliensis [6]),Activity (Leishmania donovani [7]),Activity (Trypanosoma cruzi [8]),Activity (Leishmania amazonensis [9]),Activity (Leishmania braziliensis [10]),Activity (Leishmania donovani [11]),Activity (Trypanosoma cruzi [12]),other results
CC(=O)OC[C@]12CC[C@H]3[C@@H](C[C@H]4O[C@]45[C@@H](O)C=CC(=O)[C@]35C)[C@@H]1CC[C@@H]2[C@@](C)(O)[C@H]1CC(C)=C(C)C(=O)O1,Active,Active,Active,50%,Active,Active,Active,0%,75%,50%,75%,0%,–
CC(=O)OC[C@]12CC[C@H]3[C@@H](CC=C4[C@@H](O)C=CC(=O)[C@@]43C)[C@@H]1CC[C@@H]2[C@@](C)(O)[C@H]1CC(C)=C(C)C(=O)O1,Active,Active,Active,Active,Active,Active,Active,Active,Active,Active,Active,75%,Activity (Shigella flexneri [13]): inactive; Activity (Staphylococcus aureus [14]): inactive; Activity (Escherichia coli): inactive; Activity (Shigella flexneri [15]): inactive; Activity (Staphylococcus aureus [16]): inactive; Activity (Bacillus subtilis): inactive; Activity (Leishmania amazonensis [17]): 75%; Activity (Leishmania braziliensis [18]): 50%; Activity (Leishmania donovani [19]): 75%; Activity (Trypanosoma cruzi [20]): 0%; Activity (Leishmania amazonensis [21]): 0%; Activity (Leishmania braziliensis [22]): 0%; Activity (Leishmania donovani [23]): 0%; Activity (Trypanosoma cruzi [24]): 0%
N=C(N)c1ccc(OCCCCCOc2ccc(C(=N)N)cc2)cc1,–,–,–,–,–,–,–,–,Active,Active,Active,Active,–
